Source: ChEMBL document CHEMBL1128345, “Derivatives of 2-[[N-(Aminocarbonyl)-N-hydroxyamino]methyl]-1,4- benzodioxan as orally active 5-lipoxygenase inhibitors” (J Med Chem, 1995)
Values joined by “and” are separate entries in the source; they are usually repeats but may differ in a detail not shown here. Identical values can stand only once.

What was measured:
[1] = target: T1, Polyunsaturated fatty acid 5-lipoxygenase (Homo sapiens) (UniProt P09917); assay: Ex vivo inhibition of 5-lipoxygenase was determined by the measurement of A-23187-stimulated LTB4 production in dog blood at 6.0h, following intravenous administration at the dose of 1.0 mg/kg; assay type: functional, organism-based; parameters: dose 1 mg/kg; conditions: Canis lupus familiaris, target entry is the homologue from another species
T1 sequence (whole entry): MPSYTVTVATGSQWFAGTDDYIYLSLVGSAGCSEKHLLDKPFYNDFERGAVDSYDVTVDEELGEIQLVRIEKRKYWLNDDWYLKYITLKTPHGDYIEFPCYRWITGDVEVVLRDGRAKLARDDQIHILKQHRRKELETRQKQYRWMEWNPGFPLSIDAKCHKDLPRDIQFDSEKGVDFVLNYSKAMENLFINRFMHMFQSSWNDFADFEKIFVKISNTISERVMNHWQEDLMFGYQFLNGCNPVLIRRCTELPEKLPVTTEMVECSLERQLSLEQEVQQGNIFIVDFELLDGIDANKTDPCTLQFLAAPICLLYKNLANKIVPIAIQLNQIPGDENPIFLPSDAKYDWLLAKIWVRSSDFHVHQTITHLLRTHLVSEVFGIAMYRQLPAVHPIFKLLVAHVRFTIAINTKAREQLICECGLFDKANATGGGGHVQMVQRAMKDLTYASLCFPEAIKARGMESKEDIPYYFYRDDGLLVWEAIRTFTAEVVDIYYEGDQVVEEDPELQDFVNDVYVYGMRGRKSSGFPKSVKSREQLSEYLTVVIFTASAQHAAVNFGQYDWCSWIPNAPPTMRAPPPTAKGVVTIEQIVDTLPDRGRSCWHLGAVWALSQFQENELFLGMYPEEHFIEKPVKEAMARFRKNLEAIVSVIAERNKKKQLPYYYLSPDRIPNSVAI
Summary of the method: (§1)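 Dogs received a single iv dose. Whole blood was sampled at the stated time after dosing and stimulated ex vivo with calcium ionophore A23187. LTB4 was quantitated by radioimmunoassay. Percent inhibition was calculated against each animal's pre-dose LTB4 value. One to three experiments were run per dose.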

[2] = target: T1, Polyunsaturated fatty acid 5-lipoxygenase (Homo sapiens); assay: Ex vivo inhibition of 5-lipoxygenase was determined by the measurement of A-23187-stimulated LTB4 production in dog blood at 1.0h, following intravenous administration at the dose of 1.0 mg/kg; assay type: functional, organism-based; parameters: dose 1 mg/kg; conditions: Canis lupus familiaris, target entry is the homologue from another species; summary of the method: as §1
[3] = target: T1, Polyunsaturated fatty acid 5-lipoxygenase (Homo sapiens); assay: Ex vivo inhibition of 5-lipoxygenase was determined by the measurement of A-23187-stimulated LTB4 production in dog blood at 0.5h, following intravenous administration at the dose of 1.0 mg/kg; assay type: functional, organism-based; parameters: dose 1 mg/kg; conditions: Canis lupus familiaris, target entry is the homologue from another species; summary of the method: as §1
[4] = Duration of action was defined as the period of time from maximum inhibition of A-23187-stimulated LTB4 formation to the time where 50% of maximum inhibition is reached
Summary of the method: (§2)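 Dogs got a single iv or oral dose. Whole blood was drawn at set times afterwards and stimulated ex vivo with the calcium ionophore A23187. LTB4 was measured by radioimmunoassay, and inhibition was taken as the change from the pre-dose LTB4 value. DA, the time from maximum inhibition to 50% of maximum, was read graphically from the plot of percent inhibition vs time.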

[5] = target: T1, Polyunsaturated fatty acid 5-lipoxygenase (Homo sapiens); assay: Ex vivo inhibition of 5-lipoxygenase was determined by the measurement of A-23187-stimulated LTB4 production in dog blood at 0.25h, following intravenous administration at the dose of 1.0 mg/kg; assay type: functional, organism-based; parameters: dose 1 mg/kg; conditions: Canis lupus familiaris, target entry is the homologue from another species
Summary of the method: (§3)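 Dog ex vivo assay: compound given as a single iv dose. Whole blood drawn at set times after dosing was stimulated ex vivo with calcium ionophore A23187. LTB4 was quantitated by radioimmunoassay. Percent inhibition at each time point was calculated against the LTB4 value before dosing. n = 1–3 experiments per compound.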

[6] = target: T1, Polyunsaturated fatty acid 5-lipoxygenase (Homo sapiens); assay: Ex vivo inhibition of 5-lipoxygenase was determined by the measurement of A-23187-stimulated LTB4 production in dog blood at 24h, following intravenous administration at the dose of 1.0 mg/kg; assay type: functional, organism-based; parameters: dose 1 mg/kg; conditions: Canis lupus familiaris, target entry is the homologue from another species; summary of the method: as §1
[7] = target: T1, Polyunsaturated fatty acid 5-lipoxygenase (Homo sapiens); assay: Ex vivo inhibition of 5-lipoxygenase was determined by the measurement of A-23187-stimulated LTB4 production in dog blood at 9.0h, following intravenous administration at the dose of 1.0 mg/kg; assay type: functional, organism-based; parameters: dose 1 mg/kg; conditions: Canis lupus familiaris, target entry is the homologue from another species; summary of the method: as §1
[8] = target: T1, Polyunsaturated fatty acid 5-lipoxygenase (Homo sapiens); assay: Ex vivo inhibition of 5-lipoxygenase was determined by the measurement of A-23187-stimulated LTB4 production in dog blood at 0.08h, following intravenous administration at the dose of 1.0 mg/kg; assay type: functional, organism-based; parameters: dose 1 mg/kg; conditions: Canis lupus familiaris, target entry is the homologue from another species; summary of the method: as §1
[9] = target: T1, Polyunsaturated fatty acid 5-lipoxygenase (Homo sapiens); assay: Ex vivo inhibition of 5-LO was determined by the measurement of A-23187-stimulated LTB4 production in dog blood at 1.0h, following intravenous administration at the dose of 1.0 mg/kg; assay type: functional, organism-based; parameters: dose 1 mg/kg; conditions: Canis lupus familiaris, target entry is the homologue from another species; summary of the method: as §1
[10] = target: T1, Polyunsaturated fatty acid 5-lipoxygenase (Homo sapiens); assay: Ex vivo inhibition of 5-LO was determined by the measurement of A-23187-stimulated LTB4 production in dog blood at 24h, following intravenous administration at the dose of 1.0 mg/kg; assay type: functional, organism-based; parameters: dose 1 mg/kg; conditions: Canis lupus familiaris, target entry is the homologue from another species; summary of the method: as §1
[11] = target: T1, Polyunsaturated fatty acid 5-lipoxygenase (Homo sapiens); assay: Ex vivo inhibition of 5-LO was determined by the measurement of A-23187-stimulated LTB4 production in dog blood at 0.08h, following intravenous administration at the dose of 1.0 mg/kg; assay type: functional, organism-based; parameters: dose 1 mg/kg; conditions: Canis lupus familiaris, target entry is the homologue from another species; summary of the method: as §1
[12] = target: T1, Polyunsaturated fatty acid 5-lipoxygenase (Homo sapiens); assay: Ex vivo inhibition of 5-LO was determined by the measurement of A-23187-stimulated LTB4 production in dog blood at 3.0h, following intravenous administration at the dose of 1.0 mg/kg; assay type: functional, organism-based; parameters: dose 1 mg/kg; conditions: Canis lupus familiaris, target entry is the homologue from another species; summary of the method: as §1
[13] = target: T1, Polyunsaturated fatty acid 5-lipoxygenase (Homo sapiens); assay: Ex vivo inhibition of 5-LO was determined by the measurement of A-23187-stimulated LTB4 production in dog blood at 6.0h, following intravenous administration at the dose of 1.0 mg/kg; assay type: functional, organism-based; parameters: dose 1 mg/kg; conditions: Canis lupus familiaris, target entry is the homologue from another species; summary of the method: as §1
[14] = target: T1, Polyunsaturated fatty acid 5-lipoxygenase (Homo sapiens); assay: Ex vivo inhibition of 5-LO was determined by the measurement of A-23187-stimulated LTB4 production in dog blood at 0.5h, following intravenous administration at the dose of 1.0 mg/kg; assay type: functional, organism-based; parameters: dose 1 mg/kg; conditions: Canis lupus familiaris, target entry is the homologue from another species; summary of the method: as §1
[15] = target: T1, Polyunsaturated fatty acid 5-lipoxygenase (Homo sapiens); assay: Ex vivo inhibition of 5-LO was determined by the measurement of A-23187-stimulated LTB4 production in dog blood at 0.25h, following intravenous administration at the dose of 1.0 mg/kg; assay type: functional, organism-based; parameters: dose 1 mg/kg; conditions: Canis lupus familiaris, target entry is the homologue from another species; summary of the method: as §3
[16] = target: T1, Polyunsaturated fatty acid 5-lipoxygenase (Homo sapiens); assay: Ex vivo inhibition of 5-LO was determined by the measurement of A-23187-stimulated LTB4 production in dog blood at 9.0h, following intravenous administration at the dose of 1.0 mg/kg; assay type: functional, organism-based; parameters: dose 1 mg/kg; conditions: Canis lupus familiaris, target entry is the homologue from another species; summary of the method: as §1
[17] = Duration of action of 5-LO was defined as the period of time from maximum inhibition of A-23187-stimulated LTB4 formation to the time where 50% of maximum inhibition is reached; summary of the method: as §2

NC(=O)N(O)CC1COc2ccc(Oc3ccccc3)cc2O1 (stereo unspecified)
inhibition [1]: 22% | inhibition [2]: 100% | inhibition [3]: 100% | Duration of action [4]: 4 h | inhibition [5]: 100% | inhibition [6]: 4% | inhibition [7]: 0% | inhibition [8]: 100%

NC(=O)N(O)CC1COc2cc(Oc3ccccc3)ccc2O1 (stereo unspecified)
inhibition [9]: 98% | inhibition [10]: 2% | Duration of action [4]: 1.7 h | inhibition [11]: 100% | inhibition [12]: 14% | inhibition [13]: 1% | inhibition [14]: 100% | inhibition [15]: 100% | inhibition [16]: 9%

CC(c1cc2ccccc2s1)N(O)C(N)=O (stereo unspecified) [ZILEUTON]
inhibition [1]: 56% | inhibition [2]: 87% | inhibition [3]: 91% | Duration of action [4]: 8.5 h and 9.8 h | inhibition [5]: 94% | inhibition [6]: 27% | inhibition [7]: 47% | inhibition [8]: 96%

CCCCNC(=O)N(O)CC1COc2ccccc2O1 (stereo unspecified)
inhibition [1]: 0% | inhibition [2]: 45% | inhibition [3]: 64% | Duration of action [4]: 0.7 h | inhibition [5]: 100% | inhibition [8]: 100%

NC(=O)N(O)CC1COc2ccc(Oc3ccc(F)cc3)cc2O1 (stereo unspecified)
inhibition [1]: 63% | inhibition [2]: 92% | inhibition [3]: 94% | Duration of action [4]: 8.2 h and 8.5 h | inhibition [5]: 98% | inhibition [6]: 17% | inhibition [7]: 34% and 48% | inhibition [8]: 94%

NC(=O)N(O)C[C@@H]1COc2ccc(Oc3ccc(F)cc3)cc2O1
inhibition [2]: 100% | inhibition [3]: 100% | inhibition [10]: 0% | Duration of action [4]: 3.8 h and 3.7 h | inhibition [5]: 100% | inhibition [13]: 15% | inhibition [16]: 0% | inhibition [8]: 100%

NC(=O)N(O)C[C@H]1COc2ccc(Oc3ccc(F)cc3)cc2O1
Duration of action [17]: 8.4 h

CNC(=O)N(O)CC1COc2ccc(Oc3ccccc3)cc2O1 (stereo unspecified)
inhibition [1]: 0% | inhibition [2]: 74% | inhibition [3]: 98% | Duration of action [4]: 1.5 h | inhibition [5]: 100% | inhibition [6]: 0% | inhibition [7]: 9% | inhibition [8]: 100%
